Laboratory results taken from ChEMBL document CHEMBL3739417, “Synthesis and biological evaluation of novel 4,5-disubstituted 2H-1,2,3-triazoles as cis-constrained analogues of combretastatin A-4” (2015).

Legend:
Format in all cases: functional
[1] = test system: MDA-MB-231; assay: Growth inhibition of human MDA-MB-231 cells after 48 hrs by sulforhodamine B assay; conditions: MDA-MB-231, 48 h
Procedure, shortened: (§1)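 NCI-60 panel screen by SRB assay (Rubinstein method). Percentage growth taken from optical density of SRB colour, read before and 48 hrs after exposure to compound or vehicle control. All analogues first screened at 10^-5 M. Analogues giving 60% growth inhibition at that level in at least eight lines then went to a five-concentration dose-response study.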

[2] = Growth inhibition of human OVCAR3 cells after 48 hrs by sulforhodamine B assay; conditions: OVCAR-3, 48 h
Procedure, shortened: (§2)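 NCI-60 sulforhodamine B screen. Compounds were first tested at a single dose of 10⁻⁵ M; hits, defined as ≥60% growth inhibition in at least eight lines, went on to a five-concentration dose–response. SRB optical density was read before and 48 h after exposure to compound or vehicle. Percentage growth was calculated from OD.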

[3] = test system: CAKI-1; assay: Growth inhibition of human CAKI-1 cells after 48 hrs by sulforhodamine B assay; conditions: CAKI-1, 48 h; procedure, shortened: as §1
[4] = test system: SK-MEL-5; assay: Growth inhibition of human SK-MEL-5 cells after 48 hrs by sulforhodamine B assay; conditions: SK-MEL-5, 48 h; procedure, shortened: as §1
[5] = test system: 786-0; assay: Growth inhibition of human 786-0 cells after 48 hrs by sulforhodamine B assay; conditions: 786-0, 48 h; procedure, shortened: as §1
[6] = test system: MDA-MB-468; assay: Growth inhibition of human MDA-MB-468 cells after 48 hrs by sulforhodamine B assay; conditions: MDA-MB-468, 48 h; procedure, shortened: as §1
[7] = Growth inhibition of human MOLT4 cells after 48 hrs by sulforhodamine B assay; conditions: MOLT-4, 48 h; procedure, shortened: as §1
[8] = test system: K562; assay: Growth inhibition of human K562 cells after 48 hrs by sulforhodamine B assay; conditions: K562, 48 h; procedure, shortened: as §1
[9] = Growth inhibition of human HCC2998 cells after 48 hrs by sulforhodamine B assay; conditions: HCC 2998, 48 h; procedure, shortened: as §1
[10] = Growth inhibition of human LOXIMVI cells after 48 hrs by sulforhodamine B assay; conditions: LOX IMVI; procedure, shortened: as §1
[11] = test system: U-251; assay: Growth inhibition of human U251 cells after 48 hrs by sulforhodamine B assay; conditions: U-251, 48 h; procedure, shortened: as §1
[12] = Growth inhibition of human UO31 cells after 48 hrs by sulforhodamine B assay; conditions: UO-31, 48 h; procedure, shortened: as §1
[13] = test system: HT-29; assay: Growth inhibition of human HT-29 cells after 48 hrs by sulforhodamine B assay; conditions: HT-29, 48 h; procedure, shortened: as §1
[14] = Growth inhibition of human SNB75 cells after 48 hrs by sulforhodamine B assay; conditions: SNB-75, 48 h; procedure, shortened: as §1
[15] = test system: KM12; assay: Growth inhibition of human KM12 cells after 48 hrs by sulforhodamine B assay; conditions: KM12, 48 h; procedure, shortened: as §1
[16] = Growth inhibition of human HOP92 cells after 48 hrs by sulforhodamine B assay; conditions: HOP-92, 48 h; procedure, shortened: as §1
[17] = test system: MCF7; assay: Growth inhibition of human MCF7 cells after 48 hrs by sulforhodamine B assay; conditions: MCF7, 48 h; procedure, shortened: as §1
[18] = Growth inhibition of human DU145 cells after 48 hrs by sulforhodamine B assay; conditions: DU-145, 48 h; procedure, shortened: as §1
[19] = test system: A498; assay: Growth inhibition of human A498 cells after 48 hrs by sulforhodamine B assay; conditions: A498, 48 h; procedure, shortened: as §2
[20] = test system: NCI-H460; assay: Growth inhibition of human NCI-H460 cells after 48 hrs by sulforhodamine B assay; conditions: NCI-H460, 48 h; procedure, shortened: as §1
[21] = Growth inhibition of human PC3 cells after 48 hrs by sulforhodamine B assay; conditions: PC-3, 48 h; procedure, shortened: as §1
[22] = Growth inhibition of human SW620 cells after 48 hrs by sulforhodamine B assay; conditions: SW-620, 48 h; procedure, shortened: as §1
[23] = test system: CCRF-CEM; assay: Growth inhibition of human CCRF-CEM cells after 48 hrs by sulforhodamine B assay; procedure, shortened: as §1
[24] = test system: MDA-MB-435; assay: Growth inhibition of human MDA-MB-435 cells after 48 hrs by sulforhodamine B assay; conditions: MDA-MB-435, 48 h; procedure, shortened: as §2
[25] = Growth inhibition of human SF268 cells after 48 hrs by sulforhodamine B assay; conditions: SF-268, 48 h; procedure, shortened: as §1
[26] = Growth inhibition of human HCT15 cells after 48 hrs by sulforhodamine B assay; conditions: HCT-15, 48 h; procedure, shortened: as §1
[27] = test system: ACHN; assay: Growth inhibition of human ACHN cells after 48 hrs by sulforhodamine B assay; procedure, shortened: as §1
[28] = Growth inhibition of human RPMI8226 cells after 48 hrs by sulforhodamine B assay; conditions: RPMI-8226, 48 h; procedure, shortened: as §1
[29] = test system: NCI-H23; assay: Growth inhibition of human NCI-H23 cells after 48 hrs by sulforhodamine B assay; conditions: NCI-H23, 48 h; procedure, shortened: as §1
[30] = Growth inhibition of human NCI-ADR-RES cells after 48 hrs by sulforhodamine B assay; procedure, shortened: as §1
[31] = Growth inhibition of human HL-60(TB) cells after 48 hrs by sulforhodamine B assay; conditions: HL-60, 48 h; procedure, shortened: as §1
[32] = Growth inhibition of human SF295 cells after 48 hrs by sulforhodamine B assay; conditions: SF-295, 48 h; procedure, shortened: as §1
[33] = test system: A549; assay: Growth inhibition of human A549/ATCC cells after 48 hrs by sulforhodamine B assay; conditions: A549, 48 h; procedure, shortened: as §1
[34] = test system: SK-MEL-2; assay: Growth inhibition of human SK-MEL-2 cells after 48 hrs by sulforhodamine B assay; conditions: SK-MEL-2, 48 h; procedure, shortened: as §1
[35] = Growth inhibition of human HOP62 cells after 48 hrs by sulforhodamine B assay; conditions: HOP-62, 48 h; procedure, shortened: as §1
[36] = Growth inhibition of human SKOV3 cells after 48 hrs by sulforhodamine B assay; conditions: SK-OV-3, 48 h; procedure, shortened: as §1
[37] = Growth inhibition of human COLO205 cells after 48 hrs by sulforhodamine B assay; conditions: COLO 205, 48 h; procedure, shortened: as §1
[38] = read-out: LD50 (the source's name)

COc1ccc(-c2n[nH]nc2-c2cc(OC)cc(OC)c2)cc1
GI50 [1]: 0.046 µM
CC50 [1, 38]: > 100 µM
GI50 [2]: 0.024 µM
LC50 (concentration giving 50% net cell kill) ([2]; read-out: LD50): > 100 µM
GI50 [3]: 0.05 µM
CC50 [3, 38]: > 100 µM
GI50 [4]: 0.027 µM
CC50 [4, 38]: > 100 µM
GI50 [5]: 0.015 µM
LC50 (concentration killing 50% of cells) ([5]; read-out: LD50): > 100 µM
GI50 [6]: 0.023 µM
CC50 [6, 38]: > 100 µM
GI50 [7]: 0.048 µM
CC50 [7, 38]: > 100 µM
GI50 [8]: < 0.01 µM
CC50 [8, 38]: > 100 µM
GI50 [9]: 0.046 µM
CC50 [9, 38]: > 100 µM
GI50 [10]: 0.076 µM
CC50 [10, 38]: > 100 µM
GI50 [11]: 0.038 µM
CC50 [11, 38]: > 100 µM
GI50 [12]: 0.02 µM
LC50 (concentration killing 50% of cells) ([12]; read-out: LD50): > 100 µM
GI50 [13]: 0.048 µM
LC50 (concentration killing 50% of cells) ([13]; read-out: LD50): > 100 µM
GI50 [14]: 0.014 µM
CC50 [14, 38]: > 100 µM
GI50 [15]: 0.03 µM
LC50 (concentration killing 50% of cells) ([15]; read-out: LD50): > 100 µM
GI50 [16]: < 0.01 µM
CC50 [16, 38]: > 100 µM
GI50 [17]: 0.025 µM
CC50 [17, 38]: > 100 µM
GI50 [18]: 0.045 µM
CC50 [18, 38]: > 100 µM
GI50 [19]: < 0.01 µM
LC50 (50% net cell kill) ([19]; read-out: LD50): > 100 µM
GI50 [20]: 0.034 µM
CC50 [20, 38]: > 100 µM
GI50 [21]: 0.042 µM
CC50 [21, 38]: > 100 µM
GI50 [22]: 0.03 µM
LD50 (concentration killing 50% of cells) [22]: > 100 µM
GI50 [23]: 0.032 µM
LC50 (concentration killing 50% of cells) ([23]; read-out: LD50): > 100 µM
GI50 [24]: < 0.01 µM
TGI [24]: 0.01 µM
LC50 (concentration killing 50% of cells) ([24]; read-out: LD50): > 100 µM
GI50 [25]: 0.177 µM
CC50 [25, 38]: > 100 µM
GI50 [26]: < 0.01 µM
CC50 [26, 38]: > 100 µM
GI50 [27]: 0.145 µM
CC50 [27, 38]: > 100 µM
GI50 [28]: 0.037 µM
CC50 [28, 38]: > 100 µM
GI50 [29]: 0.038 µM
LC50 (concentration giving 50% cell kill) ([29]; read-out: LD50): > 100 µM
GI50 [30]: < 0.01 µM
CC50 [30, 38]: > 100 µM
GI50 [31]: 0.023 µM
CC50 [31, 38]: > 100 µM
GI50 [32]: 0.011 µM
CC50 [32, 38]: > 100 µM
GI50 [33]: 0.037 µM
CC50 [33, 38]: > 100 µM
GI50 [34]: 0.056 µM
CC50 [34, 38]: > 100 µM
GI50 [35]: 0.025 µM
LC50 (concentration killing 50% of cells) ([35]; read-out: LD50): > 100 µM
GI50 [36]: 0.046 µM
LC50 (concentration killing 50% of cells) ([36]; read-out: LD50): > 100 µM
GI50 [37]: 0.149 µM
CC50 [37, 38]: > 100 µM
